Active and inactive are the calls of the source. The calls are words filed in the database; no cut-off is given here.
How the values were obtained:
Assay type in all cases: functional, organism-based
[1] = test system: Sporobolomyces salmonicolor; experiment: Antimicrobial activity against Sporidiobolus salmonicolor isolate 549 after 18 hrs
Procedure, shortened: (§1)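 Ciprofloxacin and amphotericin B were run alongside as reference antimicrobials.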

[2] = test system: Escherichia coli; experiment: Antimicrobial activity against Escherichia coli isolate 458 after 18 hrs; procedure, shortened: as §1
[3] = test system: Staphylococcus aureus; experiment: Antimicrobial activity against methicillin-resistant Staphylococcus aureus isolate 134/93 after 18 hrs

| Structure (SMILES) | Activity [1] | Activity [2] | Activity [3] |
| --- | --- | --- | --- |
| COC1=Cc2cn([C@@H](Cc3ccccc3)C(=O)O)c(=O)c3ccc(-c4ccccc4)c(c23)C1=O | inactive | inactive | inactive |
| O=C1OC(C(=O)O)c2cc(O)c(O)c3c(-c4ccccc4)ccc1c23 (configuration not stated) | Active | Active |  |
| O=C1C(O)=Cc2cn([C@H](Cc3ccccc3)C(=O)O)c(=O)c3ccc(-c4ccccc4)c1c23 | inactive | inactive | inactive |
| CC(C)C[C@H](C(=O)O)n1cc2c3c(c(-c4ccccc4)ccc3c1=O)C(=O)C(O)=C2 | inactive | inactive | inactive |
| COC1=Cc2cn([C@@H](Cc3c[nH]c4ccccc34)C(=O)O)c(=O)c3ccc(-c4ccccc4)c(c23)C1=O | inactive | inactive | inactive |
| O=C1OCc2cc(O)c(O)c3c(-c4ccccc4)ccc1c23 | Active | Active |  |
| O=C1C(O)=Cc2cn([C@@H](Cc3ccccc3)C(=O)O)c(=O)c3ccc(-c4ccccc4)c1c23 | inactive | inactive | inactive |
| O=C1C(O)=Cc2cn(CCCC[C@@H](C(=O)O)n3cc4c5c(c(-c6ccccc6)ccc5c3=O)C(=O)C(O)=C4)c(=O)c3ccc(-c4ccccc4)c1c23 | inactive | inactive | inactive |
| COC1=Cc2cn([C@H](Cc3ccccc3)C(=O)O)c(=O)c3ccc(-c4ccccc4)c(c23)C1=O | inactive | inactive | inactive |
| O=C1OC(C(=O)O)c2cc(O)c(O[C@@H]3O[C@H](CO)[C@@H](O)[C@H](O)[C@H]3O)c3c(-c4ccccc4)ccc1c23 (some centres not stated) | Active | Active |  |
| O=C1C(O)=Cc2coc(=O)c3ccc(-c4ccccc4)c1c23 |  |  | Active |
| O=C(O)c1cn(C2CC2)c2cc(N3CCNCC3)c(F)cc2c1=O | Active | Active |  |
| COC1=Cc2cn([C@H](CC(C)C)C(=O)O)c(=O)c3ccc(-c4ccccc4)c(c23)C1=O | inactive | inactive | inactive |
| COC1OC(=O)c2ccc(-c3ccccc3)c3c(O)c(O)cc1c23 (configuration not stated) |  |  | Active |
| CSCC[C@@H](C(=O)O)n1cc2c3c(c(-c4ccccc4)ccc3c1=O)C(=O)C(O)=C2 | inactive | inactive | inactive |
| O=C1C(O)=Cc2c3n(c(=O)c4ccc(-c5ccccc5)c1c24)[C@H](C(=O)O)CS3 | inactive | inactive | inactive |
| O=C1C(O)=Cc2cn(CCO)c(=O)c3ccc(-c4ccccc4)c1c23 | inactive | inactive | inactive |
| C[C@@H]1[C@H](O)[C@@H](C)/C=C/C=C/C=C/C=C/C=C/C=C/C=C/[C@H](O[C@@H]2O[C@H](C)[C@@H](O)[C@H](N)[C@@H]2O)C[C@@H]2O[C@](O)(C[C@@H](O)C[C@@H](O)[C@H](O)CC[C@@H](O)C[C@@H](O)CC(=O)O[C@H]1C)C[C@H](O)[C@H]2C(=O)O | Active | Active |  |
| CC(C)C[C@@H](C(=O)O)n1cc2c3c(c(-c4ccccc4)ccc3c1=O)C(=O)C(O)=C2 | inactive | inactive | inactive |
| O=C(O)CC(=O)OC[C@H]1O[C@@H](Oc2c(O)cc3c4c(ccc(-c5ccccc5)c24)C(=O)OC3)[C@H](O)[C@@H](O)[C@@H]1O | Active | Active |  |
| O=C1OC(O)c2cc(O)c(O)c3c(-c4ccccc4)ccc1c23 (configuration not stated) |  |  | Active |
| COc1cc2c3c(ccc(-c4ccccc4)c3c1O)C(=O)OC2OC (configuration not stated) |  |  | Active |
| COc1cc2c3c(ccc(-c4ccccc4)c3c1O[C@@H]1O[C@H](COC(=O)CC(=O)O)[C@@H](O)[C@H](O)[C@H]1O)C(=O)OC2 | Active | Active |  |
| COC1=Cc2cn([C@@H](Cc3ccc(O)cc3)C(=O)O)c(=O)c3ccc(-c4ccccc4)c(c23)C1=O | inactive | inactive | inactive |

From ChEMBL document CHEMBL4251676, “Precursor-Directed Biosynthesis of Phenylbenzoisoquinolindione Alkaloids and the Discovery of a Phenylphenalenone-Based Plant Defense Mechanism” (J Nat Prod, 2018)
